Assay results: ChEMBL document CHEMBL3085773, “A general method for making peptide therapeutics resistant to serine protease degradation: application to dipeptidyl peptidase IV substrates” (J Med Chem, 2013)
One block for each molecule: values may come before it. Square brackets hold non-standard residues; d marks the D form. Peptide text beside a SMILES is read from it. ξ: configuration not given here. ξAsp(3,3-Me2) = CC(C)(C(=O)O)C(N)C(=O)O; ξTle = CC(C)(C)C(N)C(=O)O

Assays:
[1] = biological target: DPP4 (dipeptidyl peptidase 4) (Sus scrofa, UniProt P22411); assay: Stability of the compound assessed as porcine DPP4-mediated compound degradation measured intact level at 0.1 mM measured at 30 mins by reverse-phase HPLC/MS analysis; format: ADME; settings: pig, read-out: Stability
Summary of the method: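 Synthetic hexapeptides (0.1 mM) incubated at 37 °C with 10 mU/mL DPP IV purified from porcine kidney in 50 mM HEPES, 0.14 M NaCl, pH 8.0; intact peptide by HPLC-MS, expressed as percent of time-zero value.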

[2] = biological target: T1, Trypsin (Sus scrofa, UniProt P00761); assay: Stability of the compound assessed as porcine pancreatic trypsin-mediated compound degradation at 0.1 mM after 5 hrs by reverse-phase HPLC/MS analysis; format: ADME; settings: pig, isolated protein, 100 µM
[3] = biological target: Chymotrypsinogen A (Bos taurus) (UniProt P00766); assay: Stability of the compound assessed as bovine pancreatic chymotrypsin-mediated compound degradation measured intact level at 0.1 mM after 0.6 hrs by reverse-phase HPLC/MS analysis; settings: cow
[4] = biological target: Dipeptidyl peptidase 4 (Homo sapiens, UniProt P27487); assay: Stability of the compound assessed as recombinant human DPP4-mediated compound degradation at 0.1 mM measured after 24 hrs by reverse-phase HPLC/MS analysis; format: ADME; settings: 100 µM
Summary of the method: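 GLP-1 peptides (0.1 mM) incubated at 37 °C with recombinant human DPP IV in 50 mM HEPES, 0.14 M NaCl, pH 8.0, up to 24 h; acid-quenched samples analysed by RP-HPLC-MS for intact peptide.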

[5] = biological target: T1, Trypsin; assay: Stability of the compound assessed as porcine pancreatic trypsin-mediated compound degradation at 0.1 mM after 8 hrs by reverse-phase HPLC/MS analysis; format: ADME; settings: pig, isolated protein, 100 µM

T1 sequence (P00761 whole entry): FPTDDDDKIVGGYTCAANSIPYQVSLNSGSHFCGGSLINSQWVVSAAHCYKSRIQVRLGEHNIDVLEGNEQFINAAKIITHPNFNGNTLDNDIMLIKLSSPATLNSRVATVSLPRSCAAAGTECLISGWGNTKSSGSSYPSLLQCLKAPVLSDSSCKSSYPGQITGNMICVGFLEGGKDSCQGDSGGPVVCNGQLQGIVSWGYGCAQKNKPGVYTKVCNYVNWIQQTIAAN
Chain of DPP4 (dipeptidyl peptidase 4) (P22411 whole entry): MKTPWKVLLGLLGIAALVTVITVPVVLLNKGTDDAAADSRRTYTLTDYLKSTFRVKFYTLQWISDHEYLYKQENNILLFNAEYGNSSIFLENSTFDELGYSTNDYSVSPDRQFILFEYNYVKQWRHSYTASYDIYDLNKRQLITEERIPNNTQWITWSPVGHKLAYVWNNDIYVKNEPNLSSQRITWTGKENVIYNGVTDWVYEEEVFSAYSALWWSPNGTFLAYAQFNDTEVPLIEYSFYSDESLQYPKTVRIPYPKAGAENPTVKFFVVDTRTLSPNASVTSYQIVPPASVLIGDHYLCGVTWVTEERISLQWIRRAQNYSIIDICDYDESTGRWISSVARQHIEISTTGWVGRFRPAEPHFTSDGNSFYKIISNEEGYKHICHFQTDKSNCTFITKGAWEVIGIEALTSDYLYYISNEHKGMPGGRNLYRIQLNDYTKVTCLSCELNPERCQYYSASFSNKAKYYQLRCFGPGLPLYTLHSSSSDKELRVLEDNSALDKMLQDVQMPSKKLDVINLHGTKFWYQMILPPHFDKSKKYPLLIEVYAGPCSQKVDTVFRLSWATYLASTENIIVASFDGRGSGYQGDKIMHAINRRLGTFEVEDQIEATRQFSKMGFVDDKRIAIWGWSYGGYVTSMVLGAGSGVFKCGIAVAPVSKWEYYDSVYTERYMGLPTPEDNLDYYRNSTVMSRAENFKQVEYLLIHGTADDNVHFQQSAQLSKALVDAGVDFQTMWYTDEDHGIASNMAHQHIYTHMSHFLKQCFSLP
Chain of Dipeptidyl peptidase 4 (P27487 whole entry): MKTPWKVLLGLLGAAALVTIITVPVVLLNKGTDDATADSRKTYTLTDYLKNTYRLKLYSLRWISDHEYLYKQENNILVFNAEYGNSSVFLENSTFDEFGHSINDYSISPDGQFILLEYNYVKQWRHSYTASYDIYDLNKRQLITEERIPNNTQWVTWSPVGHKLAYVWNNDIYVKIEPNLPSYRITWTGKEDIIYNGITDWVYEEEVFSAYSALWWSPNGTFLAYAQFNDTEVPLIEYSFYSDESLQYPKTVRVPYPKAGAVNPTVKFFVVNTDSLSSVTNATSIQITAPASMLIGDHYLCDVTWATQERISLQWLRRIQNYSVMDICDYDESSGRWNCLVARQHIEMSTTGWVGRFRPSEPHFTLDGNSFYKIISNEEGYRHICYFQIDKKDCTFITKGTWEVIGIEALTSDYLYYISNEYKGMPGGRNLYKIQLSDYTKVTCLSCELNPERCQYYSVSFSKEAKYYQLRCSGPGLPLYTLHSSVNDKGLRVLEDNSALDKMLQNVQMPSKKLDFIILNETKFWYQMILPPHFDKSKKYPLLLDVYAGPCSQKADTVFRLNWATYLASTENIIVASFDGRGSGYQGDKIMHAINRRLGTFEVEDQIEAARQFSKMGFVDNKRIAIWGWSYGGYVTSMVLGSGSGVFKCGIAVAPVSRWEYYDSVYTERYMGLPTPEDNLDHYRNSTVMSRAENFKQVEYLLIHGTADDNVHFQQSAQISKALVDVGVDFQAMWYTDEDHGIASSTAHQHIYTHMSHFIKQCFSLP

remaining at 0.5 h, 100 µM [1]: < 70%
SMILES: CC[C@H](C)[C@H](NC(=O)[C@@H]1CCCN1C(=O)[C@H](C)N)C(=O)N[C@@H](CO)C(=O)N[C@@H](Cc1c[nH]c2ccccc12)C(=O)N[C@@H](CO)C(=O)O (H-APISWS-OH)

Stability [2]: Stable
remaining at 0.6 h, 100 µM [3]: 50%
SMILES: CC(C)[C@H](NC(=O)C(NC(=O)[C@H](Cc1c[nH]c2ccccc12)NC(=O)[C@H](C)NC(=O)C(NC(=O)[C@H](Cc1ccccc1)NC(=O)C(NC(=O)[C@H](CCCCN)NC(=O)[C@H](C)NC(=O)[C@H](C)NC(=O)[C@H](CCC(N)=O)NC(=O)CNC(=O)[C@H](CCC(=O)O)NC(=O)C(NC(=O)[C@H](Cc1ccc(O)cc1)NC(=O)[C@H](CO)NC(=O)[C@H](CO)NC(=O)[C@@H](NC(=O)[C@H](CC(=O)O)NC(=O)[C@H](CO)NC(=O)C(NC(=O)[C@H](Cc1ccccc1)NC(=O)[C@@H](NC(=O)CNC(=O)C(NC(=O)[C@H](C)NC(=O)[C@@H](N)Cc1c[nH]cn1)C(C)(C)C(=O)O)[C@@H](C)O)C(C)(C)C)C(C)C)C(C)(C)C)C(C)(C)C(=O)O)C(C)(C)C)C(C)(C)C)C(=O)N[C@@H](CCCCN)C(=O)NC(C(=O)N[C@@H](CCCNC(=N)N)C(N)=O)C(C)(C)C(=O)O (stereo not given in full) (H-HA[ξAsp(3,3-Me2)]GTF[ξTle]SDVSSY[ξTle]EGQAAK[ξAsp(3,3-Me2)]F[ξTle]AW[ξTle]VK[ξAsp(3,3-Me2)]R-NH2)

Stability [4]: Stable
SMILES: CC[C@H](C)[C@H](NC(=O)[C@H](Cc1ccccc1)NC(=O)[C@H](CCC(=O)O)NC(=O)[C@H](CCCCN)NC(=O)[C@H](C)NC(=O)[C@H](C)NC(=O)[C@H](CCC(N)=O)NC(=O)CNC(=O)[C@H](CCC(=O)O)NC(=O)[C@H](CC(C)C)NC(=O)[C@H](Cc1ccc(O)cc1)NC(=O)[C@H](CO)NC(=O)[C@H](CO)NC(=O)[C@@H](NC(=O)[C@H](CC(=O)O)NC(=O)[C@H](CO)NC(=O)[C@@H](NC(=O)[C@H](Cc1ccccc1)NC(=O)[C@@H](NC(=O)CNC(=O)C(NC(=O)[C@H](C)NC(=O)[C@@H](N)Cc1cnc[nH]1)C(C)(C)C)[C@@H](C)O)[C@@H](C)O)C(C)C)C(=O)N[C@@H](C)C(=O)N[C@@H](Cc1c[nH]c2ccccc12)C(=O)N[C@@H](CC(C)C)C(=O)N[C@H](C(=O)N[C@@H](CCCCN)C(=O)NCC(=O)N[C@@H](CCCN=C(N)N)C(N)=O)C(C)C (stereo not given in full)

Stability [5]: Stable
SMILES: CC(C)C[C@H](NC(=O)[C@@H](N)CC(C)C)C(=O)N1CCC[C@H]1C(=O)N[C@@H](CCCNC(=N)N)C(=O)NC(C(=O)N[C@@H](C)C(=O)N[C@@H](CC(N)=O)C(=O)NCC(=O)N[C@@H](CO)C(=O)N[C@@H](CO)C(=O)N[C@@H](Cc1ccccc1)C(=O)N[C@H](C(=O)N[C@H](C(=O)N[C@H](C(=O)O)C(C)C)[C@@H](C)O)C(C)C)C(C)(C)C (stereo not given in full) (H-LLPR[ξTle]ANGSSFVTV-OH)
